Experimental data as given in article PMC2825117 (Journal of Medicinal Chemistry, 2010).

Columns and labels:
PHD2 = PHD2 (Homo sapiens, UniProt Q9GZT9); assay: PHD2 biochemical activity assay; details: hydroxylation of CODD peptide substrate, MALDI-TOF MS
FIH = FIH (Homo sapiens, UniProt Q9NWT6); assay: FIH MALDI-TOF hydroxylation assay; assay type: biochemical
JMJD2E = target: T1, JMJD2E (Homo sapiens, UniProt B2RXH2); assay: MALDI-TOF MS based demethylation assay, JMJD2E; assay type: biochemical
T1 sequence (B2RXH2 1-337): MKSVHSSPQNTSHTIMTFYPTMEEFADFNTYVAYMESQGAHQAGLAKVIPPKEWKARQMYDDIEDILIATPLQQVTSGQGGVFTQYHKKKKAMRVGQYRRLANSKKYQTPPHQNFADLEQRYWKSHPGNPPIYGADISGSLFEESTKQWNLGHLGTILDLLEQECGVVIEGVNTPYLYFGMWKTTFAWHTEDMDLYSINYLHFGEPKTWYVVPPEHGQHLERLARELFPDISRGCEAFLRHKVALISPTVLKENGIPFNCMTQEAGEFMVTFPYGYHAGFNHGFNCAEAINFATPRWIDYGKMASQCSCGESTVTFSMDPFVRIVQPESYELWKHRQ
In short: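 Enzyme: human JMJD2E catalytic domain (residues 1-337), expressed in E. coli as N-terminal His6-tagged protein and purified by Ni-affinity chromatography. Quenched reaction mixtures are mixed with α-cyano-4-hydroxycinnamic acid matrix and analysed by MALDI-TOF MS. Percentage demethylation comes from the relative intensities of the peptide methylation states. IC50 is derived from how percentage demethylation varies across inhibitor concentrations.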

JMJD2A = target: T2, JMJD2A (Homo sapiens, UniProt O75164); assay: MALDI-TOF MS based demethylation assay, JMJD2A; assay type: biochemical
T2 sequence (O75164 1-1064): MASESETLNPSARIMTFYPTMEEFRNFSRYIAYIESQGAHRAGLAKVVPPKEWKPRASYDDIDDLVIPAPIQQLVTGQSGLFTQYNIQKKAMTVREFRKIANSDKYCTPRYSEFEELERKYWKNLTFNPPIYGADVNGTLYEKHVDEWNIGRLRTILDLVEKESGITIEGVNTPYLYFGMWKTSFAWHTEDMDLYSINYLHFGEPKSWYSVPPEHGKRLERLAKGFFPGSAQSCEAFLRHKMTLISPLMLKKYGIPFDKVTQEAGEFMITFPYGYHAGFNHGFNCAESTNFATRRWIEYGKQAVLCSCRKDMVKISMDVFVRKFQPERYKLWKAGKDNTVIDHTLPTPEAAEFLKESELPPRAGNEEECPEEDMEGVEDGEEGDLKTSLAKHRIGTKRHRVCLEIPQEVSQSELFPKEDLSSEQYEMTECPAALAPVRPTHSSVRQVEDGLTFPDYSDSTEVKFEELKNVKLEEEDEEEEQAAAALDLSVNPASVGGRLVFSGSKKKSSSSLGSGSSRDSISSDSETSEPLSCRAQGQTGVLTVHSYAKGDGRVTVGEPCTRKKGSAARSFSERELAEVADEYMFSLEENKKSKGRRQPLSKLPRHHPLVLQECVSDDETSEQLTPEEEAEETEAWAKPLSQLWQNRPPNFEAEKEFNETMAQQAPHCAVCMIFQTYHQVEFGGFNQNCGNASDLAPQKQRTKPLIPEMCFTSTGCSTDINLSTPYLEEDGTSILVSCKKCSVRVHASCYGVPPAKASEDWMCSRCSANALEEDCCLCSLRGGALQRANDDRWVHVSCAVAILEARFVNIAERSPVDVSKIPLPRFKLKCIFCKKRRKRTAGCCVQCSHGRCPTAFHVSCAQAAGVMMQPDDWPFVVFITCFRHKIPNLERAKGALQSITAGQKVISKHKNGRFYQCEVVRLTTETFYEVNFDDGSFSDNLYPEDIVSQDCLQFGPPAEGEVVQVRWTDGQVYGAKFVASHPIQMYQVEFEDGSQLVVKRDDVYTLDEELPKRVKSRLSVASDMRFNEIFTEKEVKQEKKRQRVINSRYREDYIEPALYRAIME

Sequence of PHD2 (Q9GZT9 whole entry): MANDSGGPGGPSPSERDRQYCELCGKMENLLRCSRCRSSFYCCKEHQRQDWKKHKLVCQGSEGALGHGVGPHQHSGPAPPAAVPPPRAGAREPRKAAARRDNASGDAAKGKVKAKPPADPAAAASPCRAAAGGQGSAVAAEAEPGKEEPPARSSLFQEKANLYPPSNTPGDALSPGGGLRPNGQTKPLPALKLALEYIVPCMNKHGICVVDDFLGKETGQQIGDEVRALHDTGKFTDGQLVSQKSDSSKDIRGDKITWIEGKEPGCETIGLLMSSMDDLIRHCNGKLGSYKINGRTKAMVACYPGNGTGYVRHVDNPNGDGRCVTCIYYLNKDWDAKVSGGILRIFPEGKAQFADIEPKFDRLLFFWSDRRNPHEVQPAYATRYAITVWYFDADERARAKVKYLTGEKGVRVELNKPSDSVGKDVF
Sequence of FIH (Q9NWT6 whole entry): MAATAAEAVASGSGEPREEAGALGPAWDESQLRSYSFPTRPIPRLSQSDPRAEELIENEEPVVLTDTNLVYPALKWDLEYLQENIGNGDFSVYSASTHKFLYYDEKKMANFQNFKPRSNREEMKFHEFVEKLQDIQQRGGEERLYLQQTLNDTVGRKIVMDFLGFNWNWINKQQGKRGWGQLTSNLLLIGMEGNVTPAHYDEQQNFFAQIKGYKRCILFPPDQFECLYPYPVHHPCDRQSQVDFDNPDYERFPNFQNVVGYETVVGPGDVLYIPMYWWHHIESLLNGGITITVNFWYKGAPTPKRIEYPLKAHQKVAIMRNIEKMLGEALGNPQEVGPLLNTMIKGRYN

Row | inhibitory activity toward PHD2 (in words) (PHD2) | IC50 (FIH) | IC50 (JMJD2E) | Compound | also measured
1 | No inhibitory activity | 37.2 µM |  | CC(C)(C)c1ccc(S(=O)(=O)Oc2ccc(C[C@@H](NC(=O)C(=O)O)C(=O)O)cc2)cc1 [7c] | selectivity of inhibition (JMJD2E) with regard to FIH (FIH; comparison of JMJD2E FDH IC50 and FIH MALDI-TOF IC50): relatively low
2 | No inhibitory activity | 60.2 µM |  | O=C(O)C(=O)N[C@H](Cc1ccc(OS(=O)(=O)c2ccc(Br)cc2)cc1)C(=O)O [7f] | 
3 | No inhibitory activity |  |  | O=C(O)C(=O)N[C@H](Cc1ccc(OS(=O)(=O)c2ccc(F)cc2)cc1)C(=O)O [7e] | 

Second part, the molecule before the results:

Row | Compound | inhibitory activity toward PHD2 (in words) (PHD2) | IC50 (FIH) | IC50 (JMJD2E) | also measured
4 | O=C(O)C(=O)N[C@H](Cc1ccc(OS(=O)(=O)c2ccccc2)cc1)C(=O)O [7d] |  |  | 43 µM | IC50 (JMJD2A): 17 µM
5 | O=C(O)C(=O)N[C@H](Cc1ccc(OCc2ccccc2[N+](=O)[O-])cc1)C(=O)O [10k] |  |  | 47 µM | 
6 | O=C(O)CNC(=O)C(=O)O [1a, N-oxalylglycine, reference compound] | potent inhibitor of PHD2 |  |  | 
